According to ChEMBL document CHEMBL1122685, “Identification of an acridine photoaffinity probe for trypanocidal action” (1984):

What follows are molecules tested on Trypanosoma brucei (assay: Trypanocidal activity against Trypanosoma brucei, exposure of parasites to compound prior to injection into mice at 10 e-5 M concentration in presence of light).
Type: functional
Design: unit: days
Method in brief: (§1)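 DEAE-purified T. brucei EATRO 110 at 5×10^6/mL in TSG was mixed with drug at the final concentration by gentle rotation for 10 min. Samples were light-activated for 10 min under a 30W fluorescent lamp 4 cm above. 5×10^5 treated parasites in 0.1 mL were injected ip into Swiss mice, five per group. Survival was scored daily for 30 days and reported as mean days ±SD, with untreated controls.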

SMILES	Activity
Nc1ccc2c(N)c3ccccc3nc2c1	30
[N-]=[N+]=Nc1ccc2cc3ccc(N)cc3nc2c1	12.7
C[n+]1c2cc(N)ccc2cc2ccc(N=[N+]=[N-])cc21.[Cl-]	30
[N-]=[N+]=Nc1ccc2nc3ccccc3c(N)c2c1	30
C[n+]1c2cc(N=[N+]=[N-])ccc2cc2ccc(N=[N+]=[N-])cc21.[Cl-]	26.6
C[n+]1c2ccccc2cc2cc(N=[N+]=[N-])ccc21.[Cl-]	13.9
[N-]=[N+]=Nc1ccc2c(N)c3ccccc3nc2c1	14.2
C[n+]1c2ccccc2c(N)c2ccccc21.[Cl-]	21
C[n+]1c2ccccc2cc2ccc(N=[N+]=[N-])cc21.[Cl-]	30
C[n+]1c2ccccc2c(N=[N+]=[N-])c2ccccc21.[Cl-]	20
C[n+]1c2ccccc2cc2cc(N)ccc21.[Cl-]	6.8
[N-]=[N+]=Nc1ccc(Nc2c3ccccc3nc3ccccc23)cc1	30

Each molecule was assayed on Trypanosoma brucei (assay: Trypanocidal activity against Trypanosoma brucei, exposure of parasites to compound prior to injection into mice at 10 e-4 M concentration in presence of light).
Type: functional
Design: unit: days
Method in brief: as §1

SMILES	Activity
Nc1ccc2c(N)c3ccccc3nc2c1	30
[N-]=[N+]=Nc1ccc2cc3ccc(N)cc3nc2c1	30
C[n+]1c2cc(N)ccc2cc2ccc(N=[N+]=[N-])cc21.[Cl-]	30
[N-]=[N+]=Nc1ccc2nc3ccccc3c(N)c2c1	30
C[n+]1c2cc(N=[N+]=[N-])ccc2cc2ccc(N=[N+]=[N-])cc21.[Cl-]	30
C[n+]1c2ccccc2cc2cc(N=[N+]=[N-])ccc21.[Cl-]	30
[N-]=[N+]=Nc1ccc2c(N)c3ccccc3nc2c1	26.8
C[n+]1c2ccccc2c(N)c2ccccc21.[Cl-]	30
C[n+]1c2ccccc2cc2ccc(N=[N+]=[N-])cc21.[Cl-]	30
C[n+]1c2ccccc2c(N=[N+]=[N-])c2ccccc21.[Cl-]	30
C[n+]1c2ccccc2cc2cc(N)ccc21.[Cl-]	30
[N-]=[N+]=Nc1ccc(Nc2c3ccccc3nc3ccccc23)cc1	30

These molecules were tested on Trypanosoma brucei (assay: Compound is evaluated for trypanocidal activity against Trypanosoma brucei, by exposing the parasites directly to compound prior to injection to mice at 10 e-6 M concentration (pre) in presence of light.).
Type: functional
Method in brief: (§2)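 Compound was irradiated 1 h before contact with T. brucei EATRO 110 (5×10^6/mL in TSG, final drug concentration). After 10 min gentle rotation, the mixture was irradiated again for 10 min under a 30W fluorescent lamp at 4 cm. 5×10^5 parasites in 0.1 mL were given ip to five Swiss mice per group. Read-out was mean days survival ±SD over 30 days, with untreated controls.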

SMILES	Mean survival of mice (days)
Nc1ccc2c(N)c3ccccc3nc2c1	27.8
[N-]=[N+]=Nc1ccc2cc3ccc(N)cc3nc2c1	5.4
C[n+]1c2cc(N)ccc2cc2ccc(N=[N+]=[N-])cc21.[Cl-]	5.5
[N-]=[N+]=Nc1ccc2nc3ccccc3c(N)c2c1	4.6
C[n+]1c2cc(N=[N+]=[N-])ccc2cc2ccc(N=[N+]=[N-])cc21.[Cl-]	5.4
C[n+]1c2ccccc2cc2cc(N=[N+]=[N-])ccc21.[Cl-]	4.8
C[n+]1c2ccccc2c(N)c2ccccc21.[Cl-]	6.2
C[n+]1c2ccccc2cc2ccc(N=[N+]=[N-])cc21.[Cl-]	5
C[n+]1c2ccccc2c(N=[N+]=[N-])c2ccccc21.[Cl-]	8.6

Each molecule was assayed on Trypanosoma brucei (assay: Trypanocidal activity against Trypanosoma brucei, exposur of parasites to compound prior to injection into mice at 10 e-6 M concentration in presence of light).
Type: functional
Design: unit: days
Method in brief: as §1

SMILES	Activity
Nc1ccc2c(N)c3ccccc3nc2c1	17.4
[N-]=[N+]=Nc1ccc2cc3ccc(N)cc3nc2c1	11.2
C[n+]1c2cc(N)ccc2cc2ccc(N=[N+]=[N-])cc21.[Cl-]	30
[N-]=[N+]=Nc1ccc2nc3ccccc3c(N)c2c1	11.6
C[n+]1c2cc(N=[N+]=[N-])ccc2cc2ccc(N=[N+]=[N-])cc21.[Cl-]	8.2
C[n+]1c2ccccc2cc2cc(N=[N+]=[N-])ccc21.[Cl-]	5.5
[N-]=[N+]=Nc1ccc2c(N)c3ccccc3nc2c1	7.6
C[n+]1c2ccccc2c(N)c2ccccc21.[Cl-]	5.8
C[n+]1c2ccccc2cc2ccc(N=[N+]=[N-])cc21.[Cl-]	8.6
C[n+]1c2ccccc2c(N=[N+]=[N-])c2ccccc21.[Cl-]	6.8
C[n+]1c2ccccc2cc2cc(N)ccc21.[Cl-]	6
[N-]=[N+]=Nc1ccc(Nc2c3ccccc3nc3ccccc23)cc1	5.8

Each molecule was assayed on Trypanosoma brucei (assay: Trypanocidal activity against Trypanosoma brucei, exposure of parasites to compound prior to injection into mice at 10 e-6 M concentration in dark conditions).
Type: functional
Method in brief: (§3)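 T. brucei EATRO 110 was separated from blood on DEAE-cellulose and washed in Tris-saline-glucose (TSG). Parasites at 5×10^6/mL in TSG were gently rotated 10 min with drug at the final concentration, kept dark under a red safelight until injection. Swiss mice, five per group, received 5×10^5 parasites ip in 0.1 mL. Read-out was mean days survival ±SD over 30 days, against untreated-parasite controls.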

SMILES	Activity
Nc1ccc2c(N)c3ccccc3nc2c1	5
[N-]=[N+]=Nc1ccc2cc3ccc(N)cc3nc2c1	4.6
C[n+]1c2cc(N)ccc2cc2ccc(N=[N+]=[N-])cc21.[Cl-]	6.9
[N-]=[N+]=Nc1ccc2nc3ccccc3c(N)c2c1	4.8
C[n+]1c2cc(N=[N+]=[N-])ccc2cc2ccc(N=[N+]=[N-])cc21.[Cl-]	5.8
C[n+]1c2ccccc2cc2cc(N=[N+]=[N-])ccc21.[Cl-]	4.4
[N-]=[N+]=Nc1ccc2c(N)c3ccccc3nc2c1	5.8
C[n+]1c2ccccc2c(N)c2ccccc21.[Cl-]	4.2
C[n+]1c2ccccc2cc2ccc(N=[N+]=[N-])cc21.[Cl-]	5.4
C[n+]1c2ccccc2c(N=[N+]=[N-])c2ccccc21.[Cl-]	5
C[n+]1c2ccccc2cc2cc(N)ccc21.[Cl-]	3.6
[N-]=[N+]=Nc1ccc(Nc2c3ccccc3nc3ccccc23)cc1	4.4

Each molecule was assayed on Trypanosoma brucei (assay: Compound is evaluated for trypanocidal activity against Trypanosoma brucei, by exposing the parasites directly to compound prior to injection to mice at 10 e-5 M concentration (pre) in dark conditions).
Type: functional
Method in brief: (§4)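 Drug was preirradiated 1 h with visible light, then added at the final concentration to T. brucei EATRO 110 (5×10^6/mL in TSG) and rotated 10 min. The parasites were then kept dark with a red safelight. Swiss mice, five per group, were injected ip with 0.1 mL holding 5×10^5 parasites. Mean days survival ±SD was scored over 30 days against untreated-parasite controls.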

SMILES	Activity
[N-]=[N+]=Nc1ccc2cc3ccc(N)cc3nc2c1	5.2
C[n+]1c2ccccc2cc2ccc(N=[N+]=[N-])cc21.[Cl-]	4.4

What follows are molecules tested on Trypanosoma brucei (assay: Compound is evaluated for trypanocidal activity against Trypanosoma brucei, by exposing the parasites directly to compound prior to injection to mice at 10 e-5 M concentration (pre) in presence of light).
Type: functional
Method in brief: as §2

SMILES	Activity
[N-]=[N+]=Nc1ccc2cc3ccc(N)cc3nc2c1	5.2
[N-]=[N+]=Nc1ccc2c(N)c3ccccc3nc2c1	5.2
C[n+]1c2ccccc2cc2ccc(N=[N+]=[N-])cc21.[Cl-]	5.8

The molecules below were run on Trypanosoma brucei (assay: Trypanocidal activity against Trypanosoma brucei, exposure of parasites to compound prior to injection into mice at 10 e-5 M concentration in dark conditions).
Type: functional
Method in brief: as §3

SMILES	Activity
Nc1ccc2c(N)c3ccccc3nc2c1	8.1
[N-]=[N+]=Nc1ccc2cc3ccc(N)cc3nc2c1	5.5
C[n+]1c2cc(N)ccc2cc2ccc(N=[N+]=[N-])cc21.[Cl-]	18.2
[N-]=[N+]=Nc1ccc2nc3ccccc3c(N)c2c1	5.4
C[n+]1c2cc(N=[N+]=[N-])ccc2cc2ccc(N=[N+]=[N-])cc21.[Cl-]	6
C[n+]1c2ccccc2cc2cc(N=[N+]=[N-])ccc21.[Cl-]	14.5
[N-]=[N+]=Nc1ccc2c(N)c3ccccc3nc2c1	6.3
C[n+]1c2ccccc2c(N)c2ccccc21.[Cl-]	5.4
C[n+]1c2ccccc2cc2ccc(N=[N+]=[N-])cc21.[Cl-]	6.6
C[n+]1c2ccccc2c(N=[N+]=[N-])c2ccccc21.[Cl-]	3.6
C[n+]1c2ccccc2cc2cc(N)ccc21.[Cl-]	5.8
[N-]=[N+]=Nc1ccc(Nc2c3ccccc3nc3ccccc23)cc1	4

Each molecule was assayed on Trypanosoma brucei (assay: Compound is evaluated for trypanocidal activity against Trypanosoma brucei, by exposing the parasites directly to compound prior to injection to mice at 10 e-7 M concentration in presence of light).
Type: functional
Design: unit: days
Method in brief: as §1

SMILES	Activity
Nc1ccc2c(N)c3ccccc3nc2c1	15
[N-]=[N+]=Nc1ccc2cc3ccc(N)cc3nc2c1	5.9
C[n+]1c2cc(N)ccc2cc2ccc(N=[N+]=[N-])cc21.[Cl-]	30
[N-]=[N+]=Nc1ccc2nc3ccccc3c(N)c2c1	6
C[n+]1c2cc(N=[N+]=[N-])ccc2cc2ccc(N=[N+]=[N-])cc21.[Cl-]	5.6
C[n+]1c2ccccc2cc2cc(N=[N+]=[N-])ccc21.[Cl-]	4.2
C[n+]1c2ccccc2c(N=[N+]=[N-])c2ccccc21.[Cl-]	6.2

These molecules were tested on Trypanosoma brucei (assay: Compound is evaluated for trypanocidal activity against Trypanosoma brucei, by exposing the parasites directly to compound prior to injection to mice at 10 e-6 M concentration (pre) in dark conditions).
Type: functional
Method in brief: as §4

SMILES	Activity
C[n+]1c2cc(N)ccc2cc2ccc(N=[N+]=[N-])cc21.[Cl-]	6.3
C[n+]1c2ccccc2cc2ccc(N=[N+]=[N-])cc21.[Cl-]	4.7

Each molecule was assayed on Trypanosoma brucei (assay: Compound is evaluated for trypanocidal activity against Trypanosoma brucei, by exposing the parasites directly to compound prior to injection to mice at 10 e-7 M concentration in dark conditions).
Type: functional
Design: unit: days
Method in brief: as §3

SMILES	Activity
Nc1ccc2c(N)c3ccccc3nc2c1	5.2
[N-]=[N+]=Nc1ccc2cc3ccc(N)cc3nc2c1	5.7
C[n+]1c2cc(N)ccc2cc2ccc(N=[N+]=[N-])cc21.[Cl-]	6.4
[N-]=[N+]=Nc1ccc2nc3ccccc3c(N)c2c1	4.6
C[n+]1c2cc(N=[N+]=[N-])ccc2cc2ccc(N=[N+]=[N-])cc21.[Cl-]	5.4
C[n+]1c2ccccc2cc2cc(N=[N+]=[N-])ccc21.[Cl-]	4.8
C[n+]1c2ccccc2c(N=[N+]=[N-])c2ccccc21.[Cl-]	5.2

Each molecule was assayed on Trypanosoma brucei (assay: Trypanocidal activity against Trypanosoma brucei, exposure of parasites to compound prior to injection into mice at 10 e-4 M concentration in dark conditions).
Type: functional
Method in brief: as §3

SMILES	Mean survival time of infected mice (days)
Nc1ccc2c(N)c3ccccc3nc2c1	30
[N-]=[N+]=Nc1ccc2cc3ccc(N)cc3nc2c1	8.3
C[n+]1c2cc(N)ccc2cc2ccc(N=[N+]=[N-])cc21.[Cl-]	30
[N-]=[N+]=Nc1ccc2nc3ccccc3c(N)c2c1	9.8
C[n+]1c2cc(N=[N+]=[N-])ccc2cc2ccc(N=[N+]=[N-])cc21.[Cl-]	30
C[n+]1c2ccccc2cc2cc(N=[N+]=[N-])ccc21.[Cl-]	30
[N-]=[N+]=Nc1ccc2c(N)c3ccccc3nc2c1	25.3
C[n+]1c2ccccc2c(N)c2ccccc21.[Cl-]	30
C[n+]1c2ccccc2cc2ccc(N=[N+]=[N-])cc21.[Cl-]	30
C[n+]1c2ccccc2c(N=[N+]=[N-])c2ccccc21.[Cl-]	30
C[n+]1c2ccccc2cc2cc(N)ccc21.[Cl-]	30
[N-]=[N+]=Nc1ccc(Nc2c3ccccc3nc3ccccc23)cc1	4.8
